Molecular target: T1, Zinc finger protein GLI1 (Homo sapiens, UniProt P08151)
T1 sequence (P08151 whole entry): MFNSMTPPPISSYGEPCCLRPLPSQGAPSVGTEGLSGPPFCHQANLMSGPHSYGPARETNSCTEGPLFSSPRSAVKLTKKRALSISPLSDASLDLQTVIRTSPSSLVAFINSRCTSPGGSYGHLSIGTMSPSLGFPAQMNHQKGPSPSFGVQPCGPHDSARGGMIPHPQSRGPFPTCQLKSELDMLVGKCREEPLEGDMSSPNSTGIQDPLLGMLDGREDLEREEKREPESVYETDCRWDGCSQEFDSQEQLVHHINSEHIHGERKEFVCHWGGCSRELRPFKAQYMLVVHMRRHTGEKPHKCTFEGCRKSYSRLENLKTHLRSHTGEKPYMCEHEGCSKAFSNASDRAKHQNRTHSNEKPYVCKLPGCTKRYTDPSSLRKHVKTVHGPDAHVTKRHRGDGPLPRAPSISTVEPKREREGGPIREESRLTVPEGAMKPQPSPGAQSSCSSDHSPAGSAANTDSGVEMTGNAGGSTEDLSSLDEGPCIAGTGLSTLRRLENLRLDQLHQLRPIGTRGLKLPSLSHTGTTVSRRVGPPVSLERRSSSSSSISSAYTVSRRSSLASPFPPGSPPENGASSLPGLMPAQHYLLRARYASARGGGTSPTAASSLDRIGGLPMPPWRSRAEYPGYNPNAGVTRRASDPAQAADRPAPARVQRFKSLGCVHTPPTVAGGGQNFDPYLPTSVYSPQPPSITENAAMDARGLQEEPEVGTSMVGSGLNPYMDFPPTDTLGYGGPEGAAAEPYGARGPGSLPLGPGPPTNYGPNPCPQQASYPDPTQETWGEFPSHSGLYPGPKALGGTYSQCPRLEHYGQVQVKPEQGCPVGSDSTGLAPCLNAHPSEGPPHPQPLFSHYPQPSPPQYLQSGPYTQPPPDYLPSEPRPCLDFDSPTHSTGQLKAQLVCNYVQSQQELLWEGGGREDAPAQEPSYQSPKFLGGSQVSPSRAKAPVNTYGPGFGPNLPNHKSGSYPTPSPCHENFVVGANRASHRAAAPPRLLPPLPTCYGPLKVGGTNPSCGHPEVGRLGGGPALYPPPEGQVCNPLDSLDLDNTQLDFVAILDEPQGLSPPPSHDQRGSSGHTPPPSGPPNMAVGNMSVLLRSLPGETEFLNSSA
Test: Inhibition of exogenously transfected human Gli1-mediated transcriptional activity in mouse C3H10T1/2 cells after 24 hrs by luciferase reporter gene assay
How it was run: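 They were replated 18 h later, given compound or DMSO 6 h after plating, and exposed for 24 h at 37 °C, 5% CO2. Lysate was read by dual luciferase as firefly/Renilla, triplicate, DMSO = 0%. IC50 came from curve fitting.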

SMILES | IC50 [µM]
C[C@H](C(=O)N(CCc1ccc(O)cc1)CCc1ccc(O)cc1)c1cccc(C(=O)c2ccccc2)c1 [(S)-2-(3-Benzoylphenyl)-N,N-bis(4-hydroxyphenethyl)propanamide] | 9.4
CCCN(CCc1ccc(O)cc1)C(=O)[C@@H](C)c1cccc(C(=O)c2ccccc2)c1 [(S)-2-(3-Benzoylphenyl)-N-(4-hydroxyphenethyl)-N-propylpropanamide] | 6.9
C[C@H](C(=O)NCCc1ccc(O)cc1)c1cccc(C(=O)c2ccccc2)c1 [(S)-2-(3-Benzoylphenyl)-N-(4-hydroxyphenethyl)propanamide] | 11.4

Reference: BindingDB's records for doi:10.1021/jm900106f (St. Jude Children'S Research Hospital, 2009)
